DTT redox prof: compounds producing H2O2 with reducing agent – biochemical, NIH compound library profiling, artefact control for MLSCN library redox annotation, primary screen. DTT-dependent redox cycling H2O2, phenol red/HRP absorbance; 100% = 100 µM peroxide control, 0% = buffer. activation, % at 10 µM. 200,000 tested, 0.03% active;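 active means activation of at least 50% relative to the plate's high and low controls in the primary single-dose screen; inactive means activation below 50%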;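 further: compound incubated with DTT at 0.8 mM final as the reducing agent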
Hep lipid drop: modulators of hepatic lipid droplet formation. AML12 mouse hepatocytes, oleate lipid droplets, BODIPY imaging. inhibition, % at 6.5 µM. 240,000 tested, 0.4% active. AID 1656;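 active means lipid droplet intensity inhibited by at least 50%, with more than 500 cells counted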
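Material – mouse AML12 hepatocyte cell line, fixed after treatment · Compound dosing – one dose, 6.5 µM compound · Times – compound with oleate, overnight · Measured by – Image-based BODIPY and DAPI two-channel analysis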
Lmaj promast: Leishmania major promastigote growth inhibition; 200,000 tested, 9% active; Leishmania major promastigotes, resazurin fluorescence viability; inhibition, % at 10 µM; AID 1063; in the data active means inhibition above about 50%;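 further: promastigotes grown with compound for 44 hours at 28 °C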
MPTP inh: inhibitors of mitochondrial permeability transition pore; inhibition, % at 10 µM; AID 602449; isolated mouse mitochondria, Ca2+ swelling absorbance, 30 min; 360,000 tested, 1.4% active;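 active means inhibition of 50% or more, scaled per plate between neutral and stimulator controls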;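 further: 0% = DMSO wells given calcium and 100% = 1 mM EGTA wells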
T cruzi repl: T. cruzi replication inhibition; T. cruzi beta-gal in NIH3T3, luminescence, 90 h; inhibition, % (test concentration not listed); 300,000 tested, 1.4% active; AID 1885;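 active means mean inhibition across valid replicates above about 55%, limit read from the data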;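 further: signal also drops with host cell toxicity which is not excluded here; 0% = plate median of DMSO wells and 100% = zero luminescence signal; higher percent means less beta-gal luminescence so fewer parasites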
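System: NIH/3T3 fibroblasts plus reporter T. cruzi. Medium: DMEM plus 2% FBS. Probe or stimulus: 5000 reporter trypomastigotes per well. Compound: single 50 nL compound addition per well in DMSO. Incubation: co-culture of at least 90 h after 3 h attachment. Detection: GalScreen β-gal luminescence, detergent lysis, 60 min. Evaluation: parasite load inhibition, %.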
Active calls of the source: *; ? = inconclusive; / = no result shown. The entries come from a sample that favours hits as a whole.

SMILES	DTT redox prof	Hep lipid drop	Lmaj promast	MPTP inh	T cruzi repl
Cc1nc(/N=C(\N)NC(=O)c2ccccc2)nc2ccccc12	2.4	10.1	6.5	14.1	4.8
c1ccc(-c2csc(=Nc3cccnc3)n2CC2CCCO2)cc1 (stereo unspecified)	-0.6	-10.2	6.4	0.1	-4.5
CCOC(=O)c1c(C)[nH]c(C)c1C(=O)COC(=O)c1cc2ccccc2cc1OC	0.1	47.2	64.3*	0.7	26.7
Cc1ccc(OCc2nnn(CC(=O)NS(=O)(=O)c3c(C)noc3C)c2-c2ccccc2)cc1	/	/	/	1.5	/
Cc1ccc(N=c2c([N+](=O)[O-])nn(-c3ccc4c(c3)OCCO4)n2O)c(Cl)c1	0.2	-4.2	17.6	/	75.1*
CC1(C)NC(=O)N(CCC(=O)Nc2cc(C(F)(F)F)ccc2Cl)C1=O	/	/	/	-0.4	/
CCc1ccc(NC(=O)CSc2nc3ccccc3c(=O)n2CCCN2CCC(C)CC2)cc1	0.1	-18.6	77.2*	1.5	24.5
COc1ccc(NC(=O)c2cccc(S(=O)(=O)N(C)c3ccccc3)c2)cn1	-0.1	-20.9	72.0*	3.6	-3.9
Cc1ccccc1Nc1c(-c2ccncc2)nc2ccc(Br)cn12	0.0	-2.9	95.9*	-3.9	59.4*
Cc1ccc(C(=O)N2CCN(c3ccc([N+](=O)[O-])c(NCc4cccnc4)c3)CC2)cc1	-0.5	-5.2	56.6*	-0.5	21.3
Cn1c(SCC(=O)N/N=C/c2ccc([N+](=O)[O-])s2)nnc1-c1ccccc1	-0.7	-4.7	100.5*	1.2	57.8*
COc1ccc(N2CCN(c3ccc(NC(=O)NN)cc3)CC2)cc1	/	1.2	/	-0.7	21.5
Cc1cc2nc(C3CCN(CC4COc5ccccc5O4)CC3)[nH]c2cc1C (stereo unspecified)	1.7	4.2	90.7*	5.4	-21.3
CCCn1nc(C(=O)Nc2nc3ccccc3[nH]2)c2ccccc2c1=O	-0.4	7.7	93.2*	-0.2	3.5
Cc1ccccc1NC(=O)/C=C/c1ccc([N+](=O)[O-])s1	-0.1	9.3	81.7*	7.5	-10.1
CC12CN(C(=O)c3ccccc3Br)CC(C)(CN(C(=O)c3ccccc3Br)C1)C2=O	/	-14.2	/	-0.9	3.4
CC(OC(=O)c1ccccc1Nc1ccc(SC(F)F)cc1)C(N)=O (stereo unspecified)	-1.0	39.1	55.1*	18.7	-37.1
O=C(CN1C(=O)C(=O)N(Cc2ccccc2)C1=O)Nc1ccc(F)c(Cl)c1	7.8	5.7	-1.1	-8.5	-3.3
Cc1ccc(C=NNc2nc3c([nH]2)c(=O)n(C)c(=O)n3C)cc1	/	/	/	0.6	/
CCOC(=O)CC1C(=O)NCCN1C(=S)Nc1ccccc1 (stereo unspecified)	0.1	11.3	57.1*	-1.2	-67.9
CCCCN(C)C1CCN(C(=S)Nc2cccc(OC)c2)CC1	0.9	3.2	79.9*	0.1	12.5
CCOC(=O)N1CCN(CCC(=O)c2ccc(OC)cc2)CC1	-1.0	-2.3	81.8*	-0.3	3.5
CN(C)CCCN(C(=O)CCc1ccccc1)c1nc2ccc(Br)cc2s1	-1.8	10.2	61.4*	1.5	49.2
COC(=O)[C@]12CCCCC=C1N(CCC1=CCCCC1)C(=O)[C@H](CC(=O)N1CCOCC1)C2	/	/	/	-0.8	/
Cc1cccc(NS(=O)(=O)c2ccc(C)c(C(=O)NCc3ccncc3)c2)c1	/	/	/	0.0	3.0
SMILES	DTT redox prof	Hep lipid drop	Lmaj promast	MPTP inh	T cruzi repl
Cc1cc(C)c2nc(N3CCCC(C(=O)NCCCN4CCOCC4)C3)sc2c1 (stereo unspecified)	0.0	9.2	2.5	-0.2	5.5
Cc1ccc(OCC(O)Cn2c(=N)n(Cc3ccccc3)c3ccccc32)cc1 (stereo unspecified)	0.3	-9.3	100.4*	-2.9	?
COc1ccc(CN(CCN(C)C)Cc2ccccc2)c(OC)c1	-1.0	/	99.8*	0.5	35.2
Cc1cccc(N2CCN(C(=S)NC3CCCCC3)CC2)c1C	/	0.9	/	18.9	16.6
COc1cc(/C=N/NC(=O)c2cccnc2)ccc1OCC(=O)Nc1c(C)cc(C)cc1C	/	-6.8	54.2*	0.2	-5.3
CCOc1ccccc1N1CCN(C(=O)c2c(-c3c(F)cccc3Cl)noc2C)CC1	/	-6.5	/	0.2	19.7
Clc1ccc(OCCCn2ccnc2)c(Br)c1	-0.2	-4.5	94.8*	0.4	52.8
COc1cccc(/C=N/Nc2nc3ccccc3[nH]2)c1O	/	-6.3	/	5.1	47.6
Cc1cccc(Nc2nc(N)c([N+](=O)[O-])c(N3CCN(C)CC3)n2)c1	0.1	-1.9	-1.4	0.6	-1.9
CCN(CC)CCN(C(=O)c1ccc2ccccc2c1)c1nc2cc3c(cc2s1)OCO3	/	1.1	/	1.7	34.1
CCCNC(=O)COC(=O)CCC(=O)c1cccs1	-0.2	31.8	57.4*	1.1	15.8
O=C(CSc1nc2ccccc2c(=O)n1CCCN1CCOCC1)Nc1ccc(Br)cc1	/	/	/	-0.6	/
Cc1cc(C)nc(N2CCCC(C(=O)NNC(=O)c3ccncc3)C2)n1 (stereo unspecified)	/	-7.1	/	-0.6	1.1
Cc1cccc(C)c1NC(=S)N1CCCN(Cc2ccc(F)cc2)C1	-1.1	-18.1	73.1*	3.1	35.2
CC(C)(C)c1ccc(OCCN2CCCC2)cc1	1.6	13.9	97.5*	0.8	42.9
CC(=O)Nc1cccc(-c2csc(NCc3ccccc3)n2)c1	0.5	-2.0	2.1	-1.8	9.2
Cc1cccc(NC(=O)NCCc2c[nH]c3ccccc23)c1	-3.1	/	88.6*	4.1	-2.5
COc1ccc(C2=C/C(=C\c3ccccc3OC(C)=O)C(=O)O2)cc1	/	2.2	/	0.2	-20.6
COc1cccc2sc(=NC(=O)CS(=O)(=O)c3ccc(F)cc3)n(C)c12	/	/	/	-1.1	54.9*
O=C(CSc1ncnc2c1nnn2Cc1ccccc1)NC1CCCCC1	/	-2.4	/	0.3	-1.0
COc1ccc(/C=C/C(=O)c2ccccc2)cc1COc1ccccc1F	2.5	/	62.1*	0.7	13.0
Cc1ccc(C)c(CC(=O)N2CCCCC2c2cc(C(=O)Nc3cccc(C#N)c3)no2)c1 (stereo unspecified)	/	/	/	0.1	/
O=C1C=C(Nc2ccccc2O)c2ccccc2C1=O	11.4	/	99.8*	10.8	-40.5
CCC/C(O)=C1\C(=O)CCCC1=NCCc1c(C)[nH]c2ccc(OC)cc12	-1.3	-45.2	10.7	-0.9	4.7
CC1CCN(CCOc2ccc(OCc3ccccc3)cc2)CC1	-0.4	-1.0	99.2*	-1.4	50.3
COc1ccc(-n2c(C)nc3cc(C(=O)NCc4ccc5c(c4)OCO5)ccc32)cc1	0.4	-2.9	82.6*	1.1	-1.1
CCc1ccc(NC(=O)N(C2CCCCC2)C(C)c2cccnc2)cc1 (stereo unspecified)	0.0	11.6	90.0*	-0.5	-2.5
COC(=O)[C@]12C(=O)NC[C@H](CN1c1ccc(Cl)c(C)c1)N2C	/	/	/	0.5	/
O=C(Nc1ccc(Cl)c(C(F)(F)F)c1)NC1CC2CCCC(C1)N2Cc1ccccc1 (stereo unspecified)	-1.9	-52.7	100.4*	/	53.5
O=C(/C=C/c1ccc(F)cc1)NC(=S)N1CCCCC1c1cccnc1 (stereo unspecified)	/	12.1	/	0.0	23.7
